Assay outcomes: PubChem BioAssay, several laboratories
MPTP inh: blocks calcium-induced mitochondrial swelling; 1.4% of 360,000 active; inhibition, % at 10 µM; isolated mouse mitochondria, Ca2+ swelling absorbance, 30 min; AID 602449;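 active means inhibition of 50% or more, scaled per plate between neutral and stimulator controls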;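 further: 0% = DMSO wells given calcium and 100% = 1 mM EGTA wells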
NR3A LBD binder: modulates the human NR3A ligand-binding domain | NR3A LBD differential scanning fluorimetry, Tm shift; 0% = protein alone, 100% = glycine-bound protein | Tm shift relative to glycine control, % at 25 µM | 2.5% of 340,000 active | AID 1259313;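 active means melting temperature shift of at least 10% of the positive control shift, at one fixed dose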
procasp3 activ: activates human procaspase-3; activation, % at 8.5 µM; P42574; recombinant procaspase-3 D3A, Ac-DEVD-pNA absorbance 405 nm; 0.11% of 330,000 active;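 active means activation above the mean of all tested compounds plus 3 SD, cut at about 21% in these data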;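 further: 0% = DMSO alone and 100% = DMSO wells spiked with extra 5 µM PC-3 D3A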
Target sequence (P42574 whole entry D9A/D28A/D175A): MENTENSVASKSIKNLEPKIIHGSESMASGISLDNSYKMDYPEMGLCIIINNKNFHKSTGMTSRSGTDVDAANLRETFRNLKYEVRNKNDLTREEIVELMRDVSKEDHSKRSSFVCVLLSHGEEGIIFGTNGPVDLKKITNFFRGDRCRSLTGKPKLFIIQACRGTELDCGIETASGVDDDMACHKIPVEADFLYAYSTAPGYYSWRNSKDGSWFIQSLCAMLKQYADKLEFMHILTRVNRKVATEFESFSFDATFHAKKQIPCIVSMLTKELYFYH
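Evaluation: percent activation relative to control range; Material: Procaspase-3 D3A mutant, all three cleavage aspartates alanine; Compound: single dose, 8.5 µM nominal compound, 0.8% DMSO; Replication: one well per compound; Signal: absorbance at 405 nm, 0 and 120 min; Schedule: 1 h preincubation plus 2 h reaction at 25 °C.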
procasp7 counter: counter-screen for procaspase-3 activators: activators of human procaspase-7; P55210; recombinant procaspase-7, Ac-DEVD-pNA absorbance 405 nm; D23A/D198A/D206A triple mutant, cannot self-cleave; scale: DMSO 0, 5 µM enzyme 100; activation, % at 8.5 µM; 0.093% of 330,000 active; AID 463210;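 active means percent activation above the screen-wide mean plus 3 SD, cut at about 25% in these data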
Target sequence (P55210 whole entry D23A/D198A/D206A): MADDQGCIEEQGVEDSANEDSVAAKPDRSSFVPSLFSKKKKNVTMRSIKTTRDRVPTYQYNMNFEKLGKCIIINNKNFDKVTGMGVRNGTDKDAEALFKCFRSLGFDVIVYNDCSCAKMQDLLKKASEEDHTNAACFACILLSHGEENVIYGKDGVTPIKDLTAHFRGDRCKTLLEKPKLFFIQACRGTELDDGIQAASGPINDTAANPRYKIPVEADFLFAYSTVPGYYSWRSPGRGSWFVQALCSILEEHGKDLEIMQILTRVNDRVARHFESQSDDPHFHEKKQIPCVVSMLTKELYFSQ
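buffer or medium = Zinc-free HEPES/NaCl buffer, pH 7.4 | material = Procaspase-7 triple mutant (PC-7 D3A) | input = 2 µM procaspase-7 mutant as dispensed | signal = Epi-absorbance of released pNA at 405 nm, two timepoints | timing = 1 h preincubation, 2 h reaction | replicates = singlicate compound testing | evaluation = % activation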
aDG glyco act: alpha-DG glycosylation activation | Pro5-aDG cells, alpha-DG glycosylation AlphaScreen (IIH6); 0% Pro5, 100% B10-LARGE cell signal | activation, % at 10 µM | 0.22% of 360,000 active | AID 624168;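 active means activation of at least 8% versus controls, or a plate z-score of at least 8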;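 further: Pro5 are CHO cells carrying HIG-tagged alpha-DG that lacks glycosylation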
Rh123 counter: Rhodamine 123 counter-screen of mitochondrial pore hits; isolated mitochondria, membrane potential, Rhodamine 123 fluorescence; inhibition, % at 10 µM; shares compounds with MPTP inh; 78% of 5,000 active; in the data active means inhibition above about 22%;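 further: 0% = DMSO vehicle and 100% = positive control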
MPTP abs DR: MPTP inhibition, dose response swelling confirmation. IC50, µM. 58% of 780 active. isolated mitochondria swelling, absorbance. shares compounds with MPTP inh; in the data active means IC50 below about 20 µM
MPTP cs DR: active in counter-screen for permeability transition pore inhibitors. shares compounds with MPTP inh. isolated mitochondria counterscreen, fluorescence read-out. IC50, µM. 49% of 780 active; in the data active means IC50 below about 80 µM
An asterisk follows results filed as active; i = inactive; x = not tested or not shown; ! = a repeat was not active. Compounds with a hit are over-represented: about 3.7% of the library has one in this group of screens.

SMILES	MPTP inh	NR3A LBD binder	procasp3 activ	procasp7 counter	aDG glyco act	Rh123 counter	others
Cc1cc(Nc2cccc([N+](=O)[O-])c2)n2c(nc3ccccc32)c1C#N	67.1*	7.3	4.5	-4.0	0.2	93.4*
O=C(NCCCl)Nc1ccc(Cl)c([N+](=O)[O-])c1	81.1*	-3.4	-5.8	8.6	0.0	92.8*
O=S1(=O)CC(N2CC=CC2)CN1C1CCCCC1 (configuration not stated)	0.8	x	x	x	-0.1	x
Cc1sc2nc(CSCC(=O)Nc3ccccc3C#N)[nH]c(=O)c2c1C	-0.3	-3.1	-5.5	-10.7	-0.7	x
Cc1ccc(NC(=O)C(C)N=C2NS(=O)(=O)c3ccccc32)cc1F (configuration not stated)	87.3*	8.4	0.3	-2.6	-0.1	87.5*
Cc1ccc(NC(=O)C23CCC(C)(C(=O)[C@H]2Br)C3(C)C)cc1 (some centres not stated)	2.1	3.7	4.0	-1.8	0.1	x
Cc1cccc(C)c1NC(=O)C1(C)CSCC(=O)N1CCc1ccccc1 (configuration not stated)	1.9	x	x	x	-0.2	x
CC(C)Cn1c(N)c(C(=O)COC(=O)c2ccccc2C(=O)c2ccccc2)c(=O)n(C)c1=O	1.1	-8.4	-6.2	11.6	0.3	x
O=C(C(=Cc1ccc(F)cc1)C(=O)c1ccccc1)c1ccccc1	-0.8	x	x	x	-0.2	x
O=C(Nc1cccc(Cl)c1)Nc1nc(-c2ccc(Cl)cc2)cs1	92.2*	36.2*	-2.9	4.6	1.2	93.6*
CC1=NN(C(N)=S)C(=O)C1N=Nc1ccc(Cl)cc1Cl (configuration not stated)	55.4*	10.9*	x	x	-0.1	82.9*
CCn1nnc2cc(C(=O)N3CCC(C(=O)OC)CC3)ccc21	0.0	-0.5	7.7	1.8	0.1	x
Cc1ccc(S(=O)(=O)Nc2ccc(N=Nc3ccc(O)cc3)cc2)cc1	55.7*	14.0*	-10.6	1.1	0.2	42.7*
CCOC(=O)/C(=N\Nc1ccc(C(C)=O)cc1)c1csc(Nc2ccccc2)n1	64.4*	14.9*	4.2	12.0	-0.2	-8.9	MPTP abs DR=i;MPTP cs DR=12.4*
Cc1cc(=O)[nH]c2cc(O)ccc12	0.2	-1.2	-0.5	0.1	-0.1	x
CCOC(=O)[C@]12CCCC=C1N(CCC1=CCCCC1)C(=O)[C@H](CC(=O)NCc1cccs1)C2	0.1	x	x	x	-0.3	x
CC1(C(=O)NS(=O)(=O)c2cccc(Cl)c2)CCN1C(=O)CCc1ccccc1 (configuration not stated)	-1.2	x	x	x	-0.1	x
Nc1nc(SCc2ccccc2)c2ncn(CCO)c2n1	-0.4	-1.1	x	x	-0.3	x
CCC(C)Sc1ccc(-c2nc3cc(C)ccn3c2NC2CCCCC2)cc1 (configuration not stated)	56.0*!	-10.2	-5.5	-16.8	4.7	100.6*
O=C(NCCc1ccc(F)cc1)Nc1ccc([N+](=O)[O-])cc1	81.8*	4.7	x	x	-0.3	79.2*
CCOC(=O)c1ccc(N2CCN(c3ccccc3F)CC2)c(NC(=O)Nc2ccccc2)c1	96.0*	7.4	-2.0	6.4	0.1	86.9*
CN(CC(=O)Nc1ccc(S(=O)(=O)N2CCCC2)cc1)Cc1ccc(Cl)cc1Cl	5.8	-11.4	-11.6	14.2	-0.3	x
CCOc1ccc(Br)cc1S(=O)(=O)NCC(c1ccc(OC)cc1)N1CCOCC1 (configuration not stated)	-1.1	-1.1	x	x	0.0	x
CC(C)(C)c1ccc(OCCCC(=O)NNC(=O)c2ccccc2O)cc1	69.4*	x	5.4	2.6	0.5	81.9*
Cc1ccc(S(=O)(=O)Nc2nc(-c3ccccc3)cs2)cc1	0.8	-3.6	-2.3	-6.2	0.0	x
SMILES	MPTP inh	NR3A LBD binder	procasp3 activ	procasp7 counter	aDG glyco act	Rh123 counter	others
CC1=C(C)CC(C(=O)Nc2cccc(Cl)c2)C(C(=O)O)C1 (configuration not stated)	0.1	-1.3	-7.9	0.6	-0.1	x
O=C(Cc1cccc(C(F)(F)F)c1)NCc1cccc(Cl)c1	6.1	-1.7	-5.3	2.9	0.5	x
CC1CCN(Cc2c(C(=O)N/N=C/c3ccc(OC(C)C)cc3)nnn2-c2nonc2N)CC1	3.9	7.4	1.2	-6.9	0.3	x
COc1ccccc1C(=O)Nc1cc(Cl)ccc1O	66.9*	10.9*	4.1	7.4	0.0	36.1*
CCOC(=O)c1c(C(F)(F)C(F)(F)C(F)(F)C(F)(F)F)n[nH]c1C	73.4*	-8.9	2.1	4.1	0.1	77.9*
C[C@@H]1CN([C@@H](C)CO)C(=O)c2cc(C#CCN(C)C)cnc2O[C@H]1CN(C)Cc1ccc2c(c1)OCO2	-0.1	x	x	x	-0.2	x
Oc1c(C=C2N=c3ccccc3=N2)sc(=S)n1C1CCCCC1	77.1*	-3.0	-1.5	-8.5	0.0	-6.8	MPTP abs DR=>100;MPTP cs DR=>80
O=C(Cc1csc(NC(=O)Nc2cccc(Cl)c2)n1)NCc1ccccn1	14.5	-0.4	-0.1	1.3	0.4	x
Cc1ccc(Cn2nc(C)c(NC(=O)CCCn3nc(C)c([N+](=O)[O-])c3C)c2C)cc1	-12.6	2.4	7.8	-5.1	0.1	x
COCC1CCN(C(=O)c2cc(COc3cccc4cnccc34)on2)CC1	5.8	-6.3	-8.3	-26.8	2.2	x
CC1=NN(c2ccc(Cl)cc2)C(=O)C1C(c1cccc(O)c1)c1c(C)[nH]n(-c2ccc(Cl)cc2)c1=O (configuration not stated)	100.9*	15.3*	10.4	-5.3	0.0	20.4*
O=C(CSc1nc(Nc2ccccc2)nc(N2CCOCC2)n1)Nc1ccc([N+](=O)[O-])cc1	74.2*	15.2*	-0.4	-5.5	0.1	69.6*
Cc1cc(C(F)(F)F)nn1CC(=O)NNC(=S)Nc1ccc(Cl)cc1	1.2	-1.3	7.5	-4.9	-0.1	x
CCOC(=O)c1cccc(NC(=O)c2ccc3c(c2)OCO3)c1	1.5	1.4	-9.2	5.8	0.1	x
CC(C)(C)NS(=O)(=O)c1ccc(NC(=O)C(Sc2ccccc2)c2ccccc2)cc1 (configuration not stated)	64.6*	22.7*	-4.5	13.2	1.4	72.8*
c1ccc(CNCCCNCCCCNCCCNCc2ccccc2)cc1	83.7*	1.0	x	x	-0.3	-1.6	MPTP abs DR=1.42*;MPTP cs DR=>80
NC(Cc1ccccc1)c1csc(Nc2ccc(C(=O)NCCCO)cn2)n1 (configuration not stated)	-1.1	x	x	x	0.1	x
COc1ccccc1C(=O)NC(CCSC)C(=O)NCC(c1cccs1)N1CCOCC1 (configuration not stated)	-0.7	-1.1	2.5	2.9	0.1	x
O=C(NC(=S)Nc1cc(-c2nc3ccccc3[nH]2)ccc1Cl)c1ccc2c(c1)OCO2	57.3*	18.2*	-4.1	-9.8	-0.2	38.6*
Cc1ccc(-n2ncc3c(SCc4cccnc4)ncnc32)c(C)c1	87.7*	0.0	x	x	2.8	81.9*
